Screening data: PubChem BioAssay, Broad Institute
Ecoli rRNA inh: selective bacterial rRNA inhibition in E. coli; hit rate 1.6% among 350,000; E. coli WT GFP vs humanized-ribosome RFP mutants, fluorescence, 24 h; stronger effect = lower value; DMSO median 0, no signal -100; GFP signal change (wild-type ribosome), % (no concentration beside the values);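 active means significant combined selectivity score with lowered wild-type GFP, culture density cut under 30%, mutant RFP and density less affected; inactive means any of these conditions unmet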
ERAP1 inh: inhibitors of human ERAP1 aminopeptidase | Q9NZ08 | recombinant ERAP1, Leu-AMC fluorescence, 60 min | inhibition, % at 10.7 µM | hit rate 0.15% among 340,000;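 active means mean replicate inhibition of at least 30%, or all replicates individually reaching that 30% level; inactive means mean below 30% and not every replicate reaching it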;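 further: 0% = neutral control wells and 100% = L-leucinethiol positive control wells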
Target sequence (Q9NZ08 whole entry, looked up): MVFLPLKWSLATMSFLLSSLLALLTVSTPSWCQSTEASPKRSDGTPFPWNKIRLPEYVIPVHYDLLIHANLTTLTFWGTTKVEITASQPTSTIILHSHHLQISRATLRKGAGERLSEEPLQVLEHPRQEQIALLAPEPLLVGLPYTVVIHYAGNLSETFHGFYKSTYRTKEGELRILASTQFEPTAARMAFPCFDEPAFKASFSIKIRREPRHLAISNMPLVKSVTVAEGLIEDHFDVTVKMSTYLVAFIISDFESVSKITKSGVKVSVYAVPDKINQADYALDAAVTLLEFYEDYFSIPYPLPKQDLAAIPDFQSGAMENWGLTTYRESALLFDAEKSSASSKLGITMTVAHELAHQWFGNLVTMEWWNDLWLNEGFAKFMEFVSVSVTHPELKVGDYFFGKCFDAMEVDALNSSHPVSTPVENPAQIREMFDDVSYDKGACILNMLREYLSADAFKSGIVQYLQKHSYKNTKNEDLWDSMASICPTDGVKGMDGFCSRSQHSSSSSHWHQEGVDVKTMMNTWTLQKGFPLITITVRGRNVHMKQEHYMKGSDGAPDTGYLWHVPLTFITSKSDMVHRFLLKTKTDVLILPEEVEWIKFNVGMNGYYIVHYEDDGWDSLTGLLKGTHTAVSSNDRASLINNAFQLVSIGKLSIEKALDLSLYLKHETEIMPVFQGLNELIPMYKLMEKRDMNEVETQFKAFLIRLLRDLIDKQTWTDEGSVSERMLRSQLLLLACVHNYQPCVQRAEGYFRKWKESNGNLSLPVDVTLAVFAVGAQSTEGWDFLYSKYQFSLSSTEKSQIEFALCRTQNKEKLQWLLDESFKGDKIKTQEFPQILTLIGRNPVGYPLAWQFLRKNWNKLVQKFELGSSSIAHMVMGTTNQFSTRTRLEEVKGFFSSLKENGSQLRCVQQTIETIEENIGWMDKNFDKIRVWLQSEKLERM
S100A4 inh HTS: inhibitors of human S100A4 binding to myosin IIA peptide; P26447; S100A4/TAMRA-MyoIIA peptide fluorescence polarization; inhibition, % at 10.7 µM; hit rate 0.14% among 360,000; AID 652163;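 active means mean inhibition of at least 70% across replicates, with every replicate also reaching that level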
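Material: S100A4 monomer protein | Medium: HEPES pH 7.2 with CaCl2, KCl, NaCl, DTT, Triton | Reagent: Labelled myosin peptide probe, 5 nM | Doses: One dose per compound | Times: 5 min incubation before reading | Benchmarks: Neutral control DMSO, positive control TFP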
SIRT5 block: sirtuin-5 (human) deacylase inhibition; Q9NXA8; Purified SirT5, succinyl-peptide AMC, trypsin-coupled fluorescence; inhibition, % at 15 µM; hit rate 1.1% among 330,000; AID 652115; in the data active means inhibition above about 15%
F508del corr: correctors of CFTR F508del function in bronchial epithelial cells; activity (quench increase), % at 7.58 µM; hit rate 0.36% among 350,000; CFBE cells, YFP halide quenching; stimulated with forskolin plus potentiator P3; % fluorescence drop versus neutral controls;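 active means mean added fluorescence quench of at least 8% versus neutral control, with both replicates also reaching 8%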;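 further: cells transiently co-express mutant CFTR-F508del with the halide-sensitive YFP; corrector assay measuring rescue of mutant channel to the surface after 24 h compound exposure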
* marks the source's active call; other numbers are inactive results; nt = no result given. In the library only some 3.1% were active in any assay of this set; here they are far more common.

SMILES | Ecoli rRNA inh | ERAP1 inh | S100A4 inh HTS | SIRT5 block | F508del corr
C[C@@H]1CCCCO[C@@H](CN(C)S(=O)(=O)c2cn(C)cn2)[C@H](C)CN([C@H](C)CO)C(=O)c2cc(NS(=O)(=O)c3ccccc3)ccc2O1 | 2 | 0 | 11 | 3 | 2
O=C(C[C@H]1CC[C@H](NC(=O)C2CCC2)[C@H](CO)O1)NCc1ccccc1Cl | 1 | 0 | 5 | 25* | -1
COc1cccc(C(=O)/C=C/Nc2ccc(S(=O)(=O)Nc3nc(C)cc(C)n3)cc2)c1 | -21* | 12 | 3 | -2 | nt
Cc1cccc2nc(CSc3ccccc3C(=O)O)cn12 | 0 | 0 | 0 | 2 | -4
CO[C@@H]1CN(C)C(=O)c2cc(NC(=O)C3CCCC3)ccc2OC[C@H](C)NC[C@@H]1C | 3 | -1 | -15 | -2 | -2
CN(C)C(=O)c1cccc(-c2ccc([C@@H]3[C@H](CO)N4C(=O)CN(C(=O)C5CC5)C[C@@H]34)cc2)c1 | 5 | 2 | -7 | 19* | 1
Cc1ccc(C(=O)NC2CCCc3c2cnn3-c2ccc(F)cc2F)cn1 (stereo not given) | 9 | 0 | 0 | 20* | 1
Cc1c(O)c(=O)n(-c2ccccc2)n1C | -16* | -1 | 2 | -6 | 4
Cc1cc(N2CCN(C)CC2)nc2ccc(NC(=S)N3CCCCC3)cc12 | 5 | -1 | -5 | -1 | -1
Cn1cnc(S(=O)(=O)N2C[C@H](O)COC[C@H]3O[C@@H](CC(=O)NCc4cccc(F)c4)CC[C@@H]32)c1 | -2 | nt | nt | nt | 1
COC(=O)C[C@H]1CC[C@@H]2[C@H](COC[C@@H](O)CN2S(=O)(=O)c2ccccc2OC)O1 | nt | nt | nt | nt | 1
COC(=O)c1ccc2nc(-c3ccc(C)cc3)c(CC(C)(C)C)n2c1 | 12 | -4 | -2 | 15* | -1
Cc1ccc(S(=O)(=O)Nc2ccc3c(c2)C(=O)N([C@H](C)CO)C[C@H](C)[C@@H](CN(C)C(=O)Nc2ccc(C(F)(F)F)cc2)OCCCC[C@@H](C)O3)cc1 | 3 | 2 | 2 | 7 | 2
CCCN(C)C[C@@H]1Oc2cc(-c3ccccc3C)ccc2S(=O)(=O)N([C@H](C)CO)C[C@@H]1C | 3 | nt | 0 | 0 | -4
O=C(C1CCCCC1)N1C[C@@H](O)[C@H](n2cc(-c3ccc(F)cc3)nn2)C[C@@H]1c1ccccc1 | -14 | 8 | 12 | 28* | 2
Cc1ccc(Cc2c(-c3ccc(C)cc3)nc3ccc(Cl)cn23)cc1 | -10 | 3 | -9 | 2 | 2
COc1ccc(Nc2nc(C(=O)N3CCc4ccccc4C3)cs2)cc1 | -48 | -9 | 5 | 1 | 0
ClC1(Cl)CC1CSc1nc2ccccc2[nH]1 (stereo not given) | -28* | 4 | -15 | -3 | -3
O=C(Oc1c(CN2CCOCC2)cc(Cl)c2cccnc12)c1ccccc1 | -48 | 3 | -2 | -1 | nt
COc1ccc(-c2nc(-c3cccc(C)c3)no2)cc1OC | nt | 1 | -4 | 17* | 10*
CCN1C(=O)C(CC(=O)Nc2ccc(OC)cc2)N(CCCN2CCN(c3ccc(OC)cc3)CC2)C1=S (stereo not given) | -20* | -4 | 2 | 1 | 0
CCCNC(=O)Nc1ccc2c(c1)C(=O)N(C)[C@H]1CC[C@H](CC(=O)NCC3CCCCC3)O[C@H]1CO2 | -5 | -1 | 2 | -1 | -2
C[C@@H]1CN([C@@H](C)CO)S(=O)(=O)c2ccc(C#C[C@@H](C)O)cc2O[C@@H]1CN(C)Cc1ccc(-c2ccccc2)cc1 | 0 | 2 | -1 | 24* | 1
COc1nc(Nc2cccc([N+](=O)[O-])c2)nc(OC)n1 | 5 | -2 | -1 | -2 | 1
CO[C@H]1CC[C@H]2CCOc3c(C#N)cccc3C(=O)N(C)C[C@H](c3ccccc3)CC(=O)N(C)C[C@H]1O2 | 4 | 1 | 121* | 9 | 0
SMILES | Ecoli rRNA inh | ERAP1 inh | S100A4 inh HTS | SIRT5 block | F508del corr
O=C(C[C@@H]1CC[C@H]2[C@@H](COC[C@@H](O)CN2Cc2ccccc2)O1)N[C@@H]1CCN(Cc2ccccc2)C1 | -2 | 1 | 4 | 1 | 2
CCCc1cc(C(=O)Nc2cccc3ccccc23)n(C)n1 | -30* | -3 | -4 | 0 | 0
C[C@@H]1CN([C@@H](C)CO)C(=O)CCCn2cc(nn2)CO[C@H]1CN(C)Cc1ccc2cccnc2c1 | 1 | nt | nt | nt | -1
Cc1nc(N2CCOCC2)nc(Oc2ccccc2)c1[N+](=O)[O-] | -43* | 1 | -2 | 3 | 0
O=S(=O)(Nc1nc2ccccc2nc1NCC1CCCO1)c1cccc(Cl)c1 (stereo not given) | -24* | 17 | -3 | 1 | 1
CC(C)OC(=O)N(C)C[C@@H]1OCc2ccccc2-c2ccccc2C(=O)N([C@@H](C)CO)C[C@H]1C | 2 | -1 | -11 | -5 | 0
COc1cccc(NC(=S)N(Cc2ccc(Cl)cc2)Cc2ccc(C(=O)O)cc2)c1 | -32* | -7 | -3 | 1 | 4
C[C@@H]1CCCCO[C@@H](CN(C)Cc2ccc(C(F)(F)F)cc2)[C@H](C)CN([C@@H](C)CO)C(=O)c2cc(NS(=O)(=O)c3ccc(Cl)cc3)ccc2O1 | -2 | 0 | 4 | 18* | 4
C/C(=N\Nc1ccc(C(=O)O)cc1)c1ccc(-n2ccnc2)cc1 | -9 | 3 | -4 | nt | 4
N=c1c(C(=O)NCCN2CCOCC2)cc2c(=O)n3ccccc3nc2n1Cc1ccc(F)cc1 | 1 | -46 | -3 | -10 | 2
Cn1nccc1C(=O)N/N=C/c1c(O)ccc2ccccc12 | -20 | 9 | 5 | 4 | 11*
Cc1cc(C)c(NC(=O)COC(=O)c2cc([N+](=O)[O-])ccc2N2CCOCC2)c(C)c1 | nt | -6 | -1 | -4 | -1
CCOc1ccc(/C=N/O)cc1 | nt | nt | nt | nt | 4
COC(=O)C[C@@H]1CC[C@@H]2[C@@H](COc3ccc(NS(=O)(=O)c4ccc(C)cc4)cc3C(=O)N2C)O1 | 2 | -1 | 2 | 3 | 0
COc1ccc(CN(C)C[C@@H]2OCCCC[C@H](C)Oc3ccc(NC(=O)NC(C)C)cc3C(=O)N([C@@H](C)CO)C[C@@H]2C)cc1 | 0 | 3 | 4 | 1 | 1
COc1ccc(O)c(C(=O)c2cnc3c(c2)c(C)nn3CCO)c1 | 6 | 0 | 23 | 19* | 1
CCC(=O)N1C[C@@H](C)[C@H](OC)CN(C)C(=O)c2cc(NC(=O)Nc3cccc(F)c3)ccc2OC[C@@H]1C | -2 | -1 | 24 | 15* | 1
CCc1nnc(NC(=O)c2cc(S(=O)(=O)N3CCOCC3)ccc2N2CCCCC2)s1 | -2 | 56* | -2 | -1 | -2
Fc1ccc(-c2nc3ccc(Cl)cn3c2Cc2ccsc2)cc1 | -9 | -5 | 38 | 28* | -4
COc1ccc(CN2C[C@H](C)[C@@H](OC)CN(C)C(=O)c3ccc(NC(C)=O)cc3OC[C@@H]2C)cc1 | 0 | -4 | 8 | 1 | -1
NC(=O)[C@H]1[C@@H]2C(=O)O[C@@H](c3ccccc3)[C@@H](c3ccccc3)N2[C@@H](c2ccccc2OCCO)[C@]12C(=O)Nc1ccc(C#CC3(O)CCCCCC3)cc12 | nt | 3 | -3 | 16* | 1
COc1ccc(C#Cc2cnc3c(c2)C(=O)N([C@@H](C)CO)C[C@@H](C)[C@H](CN(C)C(=O)c2ccccc2F)O3)cc1 | -4 | 2 | -38 | 10 | 3
